Measured values: publication PMC2646257 (Journal of medicinal chemistry, 2009)
“And” between values parts separate entries of the source, which are not always exact repeats. Equal values may be shown once. Read-outs that look alike come from different tables or passages of the source.

Tests used:
[1] = mouse; cited from earlier work
[2] = Stability in sodium phosphate buffer; assay type: physicochemical; details: sodium phosphate buffer (0.15 M, pH 7.4), room temperature
How it was run: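 Radioligand was incubated in 0.15 M sodium phosphate buffer, pH 7.4, at room temperature for 2 h and analysed by HPLC.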

[3] = Radiochemical stability of formulated radioligand; assay type: physicochemical; details: formulated [^18F]9
[4] = Plasma free fraction, monkey; assay type: in vitro ADME; details: two monkeys, one value each (n = 9 and n = 3)
How it was run: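 Radioligand was added to plasma and placed on a centrifugal ultrafiltration unit. The unit was spun at 5000g, and all filter-unit components were counted for radioactivity to derive free fraction.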

PBR [5] = test: PET imaging in monkeys; assay type: in vivo, rhesus monkey; details: monkey
How it was run: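 Male rhesus monkeys (11–15 kg) received an i.v. bolus of radioligand (2.76–5.80 mCi; 0.068–0.276 μg/kg) and were scanned up to 300 min. In pre-block, PBR ligand (3 mg/kg i.v.) was given 24 min before radioligand and imaging ran 120 min. In displacement, one monkey received 1.28 mCi, then 3 mg/kg i.v. at 60 min, with 240 min scanning. Uptake was given as %SUV. Images were co-registered with T1 1.5-T MRI.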

[6] = Emergence of radiometabolites in monkey plasma in vivo; design: species or system rhesus monkey
How it was run: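 Three male rhesus monkeys (11–15 kg) received i.v. bolus radioligand during four PET scans: three baseline and one pre-block (PBR ligand 3 mg/kg i.v., 24 min before). Arterial blood was drawn periodically from the femoral artery into heparin tubes and centrifuged. Plasma (1 mL) was mixed with acetonitrile (1.5 mL) and centrifuged. Supernatant was analysed by radio-HPLC for % parent and radiometabolites. Plasma concentration was expressed as %SUV.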

[7] = Stability to rat brain homogenate in vitro; assay type: in vitro ADME; details: 37 °C, up to 60 min
How it was run: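 Excised rat brain (1.70 g) was homogenized in 3 mL saline, spiked with 5 μCi radioligand and incubated at 37 °C. Aliquots (n = 6) were taken periodically up to 60 min into acetonitrile, centrifuged and analysed by radio-HPLC for % parent and radiometabolites. A second brain, homogenized in saline/acetonitrile before spiking, served as reference.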

[8] = Emergence of radiometabolites in rat plasma, brain and urine in vivo
How it was run: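 Four rats (277–623 g) were kept under 1.5% isoflurane in oxygen at 37 °C. Two received NCA radioligand i.v. (0.812 or 1.32 mCi; >1.39 Ci/μmol) and were killed at 30 or 95 min. Two received carrier-added radioligand (0.86 or 0.89 mCi; ~0.13 Ci/μmol; saline with 10% ethanol, 5% Tween 80), had 5 mL saline i.p. 30 min before, and were killed at 60 min with urine collected. Plasma was deproteinized. Brain was homogenized on ice in saline/acetonitrile plus water and centrifuged. Analysis was by radio-HPLC.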

[9] = assay type: in vitro ADME, rat; details: 30 min
[10] = LC-MS-MS search for metabolites in rat brain, urine and plasma in vivo
How it was run: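 Three rats under 1.5% isoflurane received non-radioactive test compound (2.26 ± 0.76 mg) via the penile vein over 9 min, in 0.9 mL saline with 10% ethanol and Cremophor EL or Tween 80. Urethras were clamped; saline 0.1 mL was given i.v. every 30 min. Blood and urine were taken at 60 or 115 min. Brain was homogenized twice in acetonitrile/water and spun at 10,000g for 10 min. Plasma was deproteinized with acetonitrile. Samples were stored at −70 °C and analysed by LC-MS-MS.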

PBR [11] = details: cited from earlier work
[12] = two rats, carrier-added, 60 min

## COc1ccc(OC[18F])c(CN(C(C)=O)c2cc(F)ccc2Oc2ccccc2)c1 [[^18F]4]
[1]
  defluorination: rapidly defluorinated

## COc1ccc(OC)c(CN(C(=O)C[18F])c2ccccc2Oc2ccccc2)c1 [[^18F]9, [^18F]N-fluoroacetyl-N-(2,5-dimethoxybenzyl)-2-phenoxyaniline]
[2]
  time stable in buffer: > 2 h
[3]
  time radiochemically stable: at least 4 h
[4]
  plasma free fraction (fP): 3.5 ± 0.2% and 1.34 ± 0.1%
PBR [5]; PET images 60-120 min
  defluorination (uptake of radioactivity into skull): does not defluorinate significantly
PBR [5]; choroid plexus of fourth ventricle, baseline, n = 4
  maximal brain uptake: 371 ± 89 % SUV
PBR [5]; choroid plexus, 1 (3 mg/kg i.v.) given 60 min after [^18F]9
  proportion of brain radioactivity displaced: up to 90%
[6]; baseline, the one monkey also studied with pre-block
  time for radiometabolite to reach half of plasma radioactivity: 24 min
[6]; monkey plasma, all samples except one
  minor radiometabolite, share of total plasma radioactivity: ≤ 4%
[6]; monkey, %SUV, same monkey
  peak plasma concentration of unchanged [^18F]9, pre-block versus baseline: ~18 fold
[6]; monkey, baseline experiments, n = 3
  time at which plasma is composed equally of radiometabolite and [^18F]9: 31.1 ± 14.7 min
[6]; monkey, pre-block with 1 (3 mg/kg i.v.), 3 mg/kg
  time at which plasma is composed equally of radiometabolite and [^18F]9: 4.0 min and 4 min
[6]; one monkey, one plasma sample at 60 min after injection
  minor radiometabolite, share of total plasma radioactivity: 8%
[7]
  unchanged radioligand after incubation: > 99.2%
[8]; rat, NCA, mass dose 0.85 μg/kg, 30 min, n = 2
  [^18F]9 as share of plasma radioactivity: 12.5%
[8]; second rat, NCA, mass dose 3.78 μg/kg
  minor radiometabolite, share of total radioactivity: < 5%
[8]; [12]
  minor radiometabolite, share of brain radioactivity: < 5%
  minor radiometabolite, share of plasma radioactivity: < 3%
  minor radiometabolite, share of urine radioactivity: 9.9 ± 2.2%

## O=C(C[18F])Nc1ccccc1Oc1ccccc1 [[^18F]11, [^18F]2-fluoro-N-(2-phenoxyphenyl)acetamide]
[9]; rat brain homogenate
  conversion into polar radiometabolite(s): > 99.9%
[9]; rat whole blood
  conversion into polar radiometabolite(s): > 99.9%

## COc1ccc(OC)c(CN(C(=O)CF)c2ccccc2Oc2ccccc2)c1 [compound 9, N-Fluoroacetyl-N-(2,5-dimethoxybenzyl)-2-phenoxyaniline]
[10]
  unchanged 9 in urine by LC-MS-MS: not detected
[10]; sampled at 115 min after administration
  unchanged 9 in brain and plasma by LC-MS-MS: detected
PBR [11]
  selectivity for PBR: selective for PBR
